{"data": "Results collected from several papers", "organism": "Escherichia coli", "observed": "microbial growth"}
{"Structure (SMILES)": "CC(=O)C1=NN(c2ccccc2)C(=C(C#N)C(=O)c2ccc(Nc3cnccn3)cc2)S1", "technique": "broth dilution", "strain": "ATCC10536", "MIC": "100 µg/mL"}
{"Structure (SMILES)": "Cc1ccc2[nH]nc(-c3nnc(Nc4ccc([N+](=O)[O-])cc4)s3)c2c1", "strain": "ATCC25922", "MIC": "92.8 µg/mL"}
{"Structure (SMILES)": "COc1cc2cc(CNCCN3CCN(C)CC3)c(SCc3ccccc3)nc2c(OC)c1OC", "technique": "broth dilution", "MIC": "> 128 µg/mL"}
{"Structure (SMILES)": "COc1ccc2ccc(O)c(/C=N/[C@H]3CCCC[C@H]3/N=C/c3ccc(OCCN4CCCCC4)cc3O)c2c1", "technique": "broth dilution", "setting": "clinical isolate", "MIC": "> 40 µM"}
{"Structure (SMILES)": "CCCCCCCCCCCC[N+](C)(C)Cc1ccccc1", "MIC": "63 µM"}
{"Structure (SMILES)": "Cc1ccc2[nH]nc(-c3nnc(Nc4ccc(Cl)cc4)s3)c2c1", "strain": "ATCC25922", "MIC": "81.7 µg/mL"}
{"Structure (SMILES)": "C[C@@H](O)[C@H]1C(=O)N2C(C(=O)O)=C(S[C@@H]3CN[C@H](C(=O)N(C)C)C3)[C@H](C)[C@H]12", "technique": "broth dilution", "strain": "ATCC25922", "MIC": "< 0.5 µg/mL"}
{"Structure (SMILES)": "CCN1CCN(c2cc3c(cc2F)c(=O)c(C(=O)O)cn3C2CC2)CC1", "technique": "broth dilution", "strain": "ATCC25922", "MIC": "0.0625 µg/mL"}
{"Structure (SMILES)": "CC(C)c1ccc(/C=C2\\N=C(SCC(=O)O)N(c3ccccc3)C2=O)cc1", "technique": "broth dilution", "strain": "ATCC25 ATCC25922", "MIC": "15 µg/mL"}
{"Structure (SMILES)": "Cc1ccc2[nH]nc(-c3nnc(Nc4ccc(Br)cc4)s3)c2c1", "strain": "ATCC25922", "MIC": "251 µg/mL"}
{"Structure (SMILES)": "C[C@@H](O)[C@H]1C(=O)N2C(C(=O)O)=C(SCCN=CN)C[C@H]12", "MIC": "≤ 0.25 µg/mL"}
{"Structure (SMILES)": "N=c1sc(C(=O)c2ccc(Nc3cnccn3)cc2)nn1-c1ccccc1", "technique": "broth dilution", "strain": "ATCC10536", "MIC": "50 µg/mL"}
{"Structure (SMILES)": "Cc1ccc2[nH]nc(-c3nnc(Nc4ccc(Cl)c(Br)c4)s3)c2c1", "strain": "ATCC25922", "MIC": "247 µg/mL"}
{"Structure (SMILES)": "CN1CCN(CCNCc2cc3cc(Br)ccc3nc2SCc2ccccc2)CC1", "technique": "broth dilution", "MIC": "16 µg/mL"}
{"Structure (SMILES)": "CC(=O)OCc1nn(C)c2nc(N)[nH]c(=O)c2c1=O", "technique": "broth dilution", "strain": "BW25113", "time": "18 h", "MIC": "25 µg/mL"}
{"Structure (SMILES)": "CC(C)(O/N=C(\\C(=O)N[C@@H]1C(=O)N2C(C(=O)[O-])=C(C[n+]3ccccc3)CS[C@H]12)c1csc(N)n1)C(=O)O", "MIC": "0.25 µg/mL"}
{"Structure (SMILES)": "c1ccc(CSc2nc3ccccc3cc2CNCc2ccc(N3CCCCC3)cc2)cc1", "technique": "broth dilution", "MIC": "> 128 µg/mL"}
{"Structure (SMILES)": "COc1ccc2ccc(O)c(/C=N/[C@H]3CCCC[C@H]3/N=C/c3ccc(-c4ccccc4)cc3O)c2c1", "technique": "broth dilution", "setting": "clinical isolate", "MIC": "> 40 µM"}
{"Structure (SMILES)": "CN1CCN(CCNCc2cc3cc(-c4ccccc4)ccc3nc2SCc2ccccc2)CC1", "technique": "broth dilution", "MIC": "16 µg/mL"}
{"Structure (SMILES)": "Cc1onc(-c2ccccc2)c1C(=O)N[C@@H]1C(=O)N2[C@@H]1SC(C)(C)[C@@H]2C(=O)O", "technique": "broth dilution", "strain": "ATCC25922", "MIC": "< 0.5 µg/mL"}
{"Structure (SMILES)": "N#CC(C#N)=C1SC(C(=O)c2ccc(Nc3cnccn3)cc2)=NN1c1ccc([N+](=O)[O-])cc1", "technique": "broth dilution", "strain": "ATCC10536", "MIC": "12.5 µg/mL"}
